Bioassay records: PubChem BioAssay, several laboratories
This is a sample that favours compounds with a hit; in the whole collection about 2.9% have one here.
VIM-2 inhibitor: VIM-2 metallo-beta-lactamase inhibitors, primary screen, biochemical, epi-absorbance readout, Pseudomonas aeruginosa enzyme. inhibition, % at 5.6 µM. purified VIM-2, nitrocefin hydrolysis, epi-absorbance fluorescence. actives 0.89% (n = 290,000);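 active means inhibition above the mean of all tested compounds plus 3 SD, cutoff set per screening run, cut at about 7.5% in these data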;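 further: red hydrolysis product quenches plate fluorescence so inhibitors raise well fluorescence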
IMP-1 inh-1: IMP-1 metallo-beta-lactamase inhibitors, primary screen, biochemical, epi-absorbance readout, Pseudomonas aeruginosa enzyme. inhibition, % at 5.6 µM. actives 0.45% (n = 290,000). purified IMP-1, nitrocefin hydrolysis, epi-absorbance fluorescence. AID 1556, 2009;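 active means inhibition above the mean plus 3 SD of all compounds in the same screening run, cut at about 4.5% in these data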
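System: purified recombinant IMP-1 beta-lactamase. Medium: Zinc- and detergent-supplemented HEPES buffer, pH 7.1. Compound: one 5.6 µM dose […]. Schedule: 15 min preincubation plus 25 min reaction at 25 °C. Technique: Epi-absorbance fluorescence, 480 nm excitation, 530 nm emission.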
NALP1 inh: NALP1 inflammasome inhibitors in reconstituted yeast, colorimetric, S. cerevisiae, triplicate retest. S. cerevisiae NALP1/ASC/caspase-1 growth, X-gal OD620, 72 h. inhibition, % at 10 µM. actives 0.61% (n = 280,000). AID 2071, 2009; in the data active means inhibition mostly above about 24%, no sharp cut-off; inactive means mostly below about 32%
NALP3 yeast inh: NALP3 inflammasome inhibitors in reconstituted yeast, primary screen, luminescence, uHTS; Yeast reconstituted NLRP3/ASC/caspase-1, beta-gal luminescence, 24 h; inhibition, % at 10 µM; actives 0.39% (n = 330,000); AID 2825, 2010;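 active means inhibition of 50% or more; inactive means inhibition below 50%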
Mot1-301 SUMO: yeast Mot1-301 growth rescue at high temperature, primary screen, SUMOylation pathway inhibitor project, S. cerevisiae, ATP luminescence, 38.5C; S. cerevisiae Mot1-301 growth rescue; percent above DMSO median, 100 means doubled; growth rescue, % at 18.8 µM; actives 1% (n = 320,000);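 active means every valid replicate shows activation above 250% relative to neutral control wells; inactive means the rest, any valid replicate at or below 250%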
PolyA inhibitor: polyadenylation inhibitors in yeast reporter cells, primary screen, luminescence, S. cerevisiae | S. cerevisiae SKY197-pL101 polyadenylation reporter, beta-gal luminescence; efflux-impaired pdr1/pdr3 knockout yeast; score 100 = 6 SD above DMSO | activity score, % at 12 µM | actives 0.02% (n = 300,000) | AID 1875, 2009;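 active means lowest replicate activity score at least 50, where 100 means six control SD above control mean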;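 further: yeast exposed to compound for 9 h at 30 °C; higher score means more reporter readthrough which indicates perturbed polyadenylation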
IMP-1 inh-2: IMP-1 metallo-beta-lactamase inhibitors, confirmation, selectivity assay for selective VIM-2 inhibitor project, biochemical, epi-absorbance readout, triplicate | shares compounds with VIM-2 inhibitor | purified IMP-1, nitrocefin hydrolysis, epi-absorbance fluorescence | inhibition, % at 5.6 µM | 1,300 tested, under 10 active; call rule not given here
VIM-2 FRET inh: VIM-2 inhibitors in FRET format, confirmation, artefact control for selective VIM-2 inhibitor project, biochemical, epi-absorbance artifact exclusion; shares compounds with VIM-2 inhibitor; purified VIM-2, CCF2 FRET substrate hydrolysis; inhibition, % at 5.6 µM; actives 23% (n = 1,300); AID 1857, 2009;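 active means inhibition above the mean of all tested compounds plus 3 SD, cut at about 19% in these data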
TEM-1 inh: TEM-1 serine beta-lactamase inhibitors, counter-screen for VIM-2 inhibitor project, biochemical, epi-absorbance, HTS | shares compounds with VIM-2 inhibitor | Purified TEM-1, nitrocefin hydrolysis, epi-absorbance fluorescence | inhibition, % at 5.6 µM | actives 3% (n = 1,300);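 active means inhibition above that campaign's mean inhibition plus 3 SD, cut at about 0.46% in these data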
Target sequence (P62593 whole entry, looked up): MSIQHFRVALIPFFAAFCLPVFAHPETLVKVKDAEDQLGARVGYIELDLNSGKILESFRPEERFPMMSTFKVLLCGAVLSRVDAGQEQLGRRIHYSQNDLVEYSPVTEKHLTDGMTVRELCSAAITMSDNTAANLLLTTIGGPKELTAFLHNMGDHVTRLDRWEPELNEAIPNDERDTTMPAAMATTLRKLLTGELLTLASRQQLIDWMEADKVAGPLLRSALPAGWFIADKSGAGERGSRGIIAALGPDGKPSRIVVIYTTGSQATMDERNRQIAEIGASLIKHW
VIM-2 confirm 2: VIM-2 metallo-beta-lactamase inhibitors, confirmation, biochemical, epi-absorbance, hits shared with IMP-1 screen. shares compounds with VIM-2 inhibitor. purified VIM-2, nitrocefin hydrolysis. inhibition, % at 5.6 µM. actives 96% (n = 1,300). AID 2187, 2009;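 active means inhibition of the VIM-2 beta-lactamase enzyme above about 11% from the earlier first-round screen, limit read from the data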
Each line names hits and unclear results; the compound was inactive in the other large screens (follow-up assays come after a bar, where shown).

Nc1nc(SCC(=O)Nc2cccc(F)c2)n[nH]1	none (no result: VIM-2 inhibitor, IMP-1 inh-1, NALP1 inh, PolyA inhibitor)
O=C(COC(=O)c1cccs1)NCCc1ccc(F)cc1	none (no result: VIM-2 inhibitor, IMP-1 inh-1, NALP1 inh, Mot1-301 SUMO, PolyA inhibitor)
COc1ccccc1C(=O)NCC(=O)OC(C)C(=O)N1CCOCC1 (stereo unspecified)	none (no result: VIM-2 inhibitor, IMP-1 inh-1, NALP1 inh)
COc1cc(C(=O)N/N=C/c2coc3ccccc3c2=O)cc(OC)c1OC	VIM-2 inhibitor 18 | IMP-1 inh-2 inactive | VIM-2 FRET inh 31 | TEM-1 inh inactive | VIM-2 confirm 2 19
Oc1ccc(Nc2nc(N3CCCC3)c3ccccc3n2)cc1	VIM-2 inhibitor 31 | IMP-1 inh-2 inactive | VIM-2 FRET inh inactive | TEM-1 inh inactive | VIM-2 confirm 2 49
Cc1c(N2C(=O)/C(=C\c3cccc4ccccc34)SC2=S)c(=O)n(-c2ccccc2)n1C	VIM-2 inhibitor 62 (no result: Mot1-301 SUMO) | IMP-1 inh-2 inactive | VIM-2 FRET inh 33 | TEM-1 inh inactive | VIM-2 confirm 2 30
COc1cccc2c(=O)c3c(cnn3C)n(C)c12	none
CN(CC(=O)NCc1ccncc1)S(=O)(=O)c1ccc(Cl)cc1	none
CCc1cc(=O)oc2c(C)c(OC(C)C(=O)NCCCn3ccnc3)ccc12 (stereo unspecified)	VIM-2 inhibitor 20 | IMP-1 inh-2 inactive | VIM-2 FRET inh inactive | TEM-1 inh inactive | VIM-2 confirm 2 30
CN1CCCC1CCNc1ccc2c(=O)c3ccccc3oc2c1 (stereo unspecified)	VIM-2 inhibitor 17 | IMP-1 inh-2 inactive | VIM-2 FRET inh inactive | TEM-1 inh inactive | VIM-2 confirm 2 27
CCOc1cc(-c2n[nH]c(=S)n2Cc2ccccc2)ccc1OC(F)F	none (no result: VIM-2 inhibitor, IMP-1 inh-1, NALP1 inh, PolyA inhibitor)
CCOC(=O)c1cc(-c2ccc(/C=N\n3cnnc3)o2)ccc1Cl	VIM-2 inhibitor 57 | IMP-1 inh-2 inactive | VIM-2 FRET inh inactive | TEM-1 inh inactive | VIM-2 confirm 2 78
Cc1cc(C)n2c(Br)c(CSc3nc4ccccc4s3)nc2n1	VIM-2 inhibitor 23 | IMP-1 inh-2 inactive | VIM-2 FRET inh 69 | TEM-1 inh inactive | VIM-2 confirm 2 47
Cc1ccc(S(=O)(=O)NNC(=O)c2ccccc2-n2cccc2)cc1	none
Nc1c2c(nc3ccccc13)CSCC2	none (no result: VIM-2 inhibitor, IMP-1 inh-1, NALP1 inh)
COc1ccc(OC)c(Nc2c3c(nc4ccccc24)CCC3)c1	VIM-2 inhibitor 13 | IMP-1 inh-2 inactive | VIM-2 FRET inh inactive | TEM-1 inh inactive | VIM-2 confirm 2 20
COc1cccc(-n2c(CNC(=O)OC(C)(C)C)n[nH]c2=S)c1	VIM-2 inhibitor 19 | IMP-1 inh-2 inactive | VIM-2 FRET inh 44 | TEM-1 inh inactive | VIM-2 confirm 2 27
CC(OC(=O)c1ccc2c(c1)OCO2)C(=O)NC1CCCCC1C (stereo unspecified)	none (no result: VIM-2 inhibitor, IMP-1 inh-1, NALP1 inh, Mot1-301 SUMO, PolyA inhibitor)
O=C(c1cccc(F)c1)N1CCCC(C(=O)N2CCN(c3ccccc3)CC2)C1 (stereo unspecified)	none
O=C(NCCN1CCOCC1)c1cccn2c(=O)c3c4c(sc3nc12)CCCC4	VIM-2 inhibitor 17 (no result: NALP1 inh) | IMP-1 inh-2 inactive | VIM-2 FRET inh inactive | TEM-1 inh inactive | VIM-2 confirm 2 47
O=C(COc1ccccc1)NC1CCS(=O)(=O)C1 (stereo unspecified)	none
COc1ccccc1C(=O)Nc1nnc(SCC(=O)NC2CCCC2)s1	VIM-2 inhibitor 12 | IMP-1 inh-2 inactive | VIM-2 FRET inh 31 | TEM-1 inh inactive | VIM-2 confirm 2 24
CN1CCCC1CCNc1ccc2oc3ccccc3c(=O)c2c1 (stereo unspecified)	VIM-2 inhibitor 16 | IMP-1 inh-2 inactive | VIM-2 FRET inh inactive | TEM-1 inh inactive | VIM-2 confirm 2 18
COc1ccc(-c2cc(C(F)(F)F)nc(N3CCN(C)CC3)n2)cc1	VIM-2 inhibitor 17 | IMP-1 inh-2 inactive | VIM-2 FRET inh 36 | TEM-1 inh inactive | VIM-2 confirm 2 25
CCOC(=O)c1[nH]c2ccccc2c1NC(=O)c1ccc(S(=O)(=O)N(C)C)cc1	none
O=P(O)(O)c1ccccc1OCCCCCOc1ccccc1P(=O)(O)O	VIM-2 inhibitor 62 | IMP-1 inh-2 inactive | VIM-2 FRET inh 76 | TEM-1 inh inactive | VIM-2 confirm 2 66
O=P(O)(O)c1ccccc1OCc1ccccc1	VIM-2 inhibitor 55 | IMP-1 inh-2 inactive | VIM-2 FRET inh 81 | TEM-1 inh inactive | VIM-2 confirm 2 68
CCOc1ccc(OCCC(=O)OCC(=O)NCCc2ccc(S(N)(=O)=O)cc2)cc1	none (no result: VIM-2 inhibitor, IMP-1 inh-1, NALP1 inh, PolyA inhibitor)
CNC(=S)NNC(=O)c1ccc(=O)n(Cc2ccc(Cl)cc2Cl)c1	none
Cc1cc(C)c(C)c(S(=O)(=O)Nc2ccc3cn[nH]c3c2)c1C	none (no result: VIM-2 inhibitor, IMP-1 inh-1, NALP1 inh, PolyA inhibitor)
CCOC(=O)c1cn(CC(=O)Nc2ccc(CC)cc2)nn1	none
CN1CCCN(CC(O)COCc2cccs2)CC1 (stereo unspecified)	none (no result: Mot1-301 SUMO)
O=S(=O)(c1ccccc1)N1CCC(n2nnc3cc(F)ccc32)CC1	none
COCC(C)n1c(SCC(=O)NC(=O)NC2CCCC2)nc2ccccc2c1=O (stereo unspecified)	none (no result: VIM-2 inhibitor, IMP-1 inh-1, NALP1 inh, PolyA inhibitor)
O=c1c2ccccc2oc2cc(NCCCN3CCOCC3)ccc12	VIM-2 inhibitor 17 | IMP-1 inh-2 inactive | VIM-2 FRET inh inactive | TEM-1 inh inactive | VIM-2 confirm 2 22
CCN(CC)CCN(Cc1cc2cc3c(cc2[nH]c1=O)OCO3)C(=S)NC	none
